Here are results for 1 compound from ChEMBL document CHEMBL4028906, “Allosteric Inhibitors of SHP2 with Therapeutic Potential for Cancer Treatment” (J Med Chem, 2017).

What is called IC50 is the midpoint of a concentration-inhibition curve. Low values mean inhibition by little substance, high ones a need for much substance.

Molecules are shown by their SMILES. Calls of active or inactive are those of the source. The rule behind the calls is not given here.

In data set [1] the target is M-phase inducer phosphatase 1 (Homo sapiens, UniProt P30304). In words: Inhibition of CDC25A (unknown origin) expressed in Escherichia coli BL21(DE3) using DIFMUP as substrate preincubated for 20 mins followed by substrate addition measured after 20 mins by phosphatase assay. The method in brief: (§1)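 Phosphatases purified from E. coli and run as for SHP2 E76A: 20 min room-temperature preincubation with compound in 0.1 M sodium acetate pH 5.0, then DIFMUP at each enzyme's Km, 20 min, fluorescence 358/455 nm. Eight 3-fold dilutions in duplicate; IC50 from at least three independent experiments.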

Data set [2] has as its target Dual specificity protein phosphatase 3 (Homo sapiens, UniProt P51452). In words: Inhibition of VHR (unknown origin) expressed in Escherichia coli BL21(DE3) using DIFMUP as substrate preincubated for 20 mins followed by substrate addition measured after 20 mins by phosphatase assay. Summed up: as §1
The species named for data set [3] is Homo sapiens. As to the kind of experiment: Selectivity ratio of IC50 for TC-PTP (unknown origin) expressed in Escherichia coli BL21(DE3) to IC50 for SHP2 E76A mutant (unknown origin) expressed in Escherichia coli BL21(DE3). The method in brief:
(§2)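 Ratio of IC50 values from one DIFMUP fluorescence assay (Ex/Em 358/455), room temperature, 0.1 M sodium acetate pH 5.0. His-tagged SHP2 E76A (1.5 nM) or counter-phosphatase purified from E. coli, preincubated 20 min with compound (eight 3-fold dilutions), then DIFMUP added for 20 min. DIFMUP was at Km for each counter-phosphatase. Duplicates; IC50 from at least three independent experiments.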

Data set [4] addresses T1, Tyrosine-protein phosphatase non-receptor type 11 (Homo sapiens) (UniProt Q06124).
T1 sequence (whole entry): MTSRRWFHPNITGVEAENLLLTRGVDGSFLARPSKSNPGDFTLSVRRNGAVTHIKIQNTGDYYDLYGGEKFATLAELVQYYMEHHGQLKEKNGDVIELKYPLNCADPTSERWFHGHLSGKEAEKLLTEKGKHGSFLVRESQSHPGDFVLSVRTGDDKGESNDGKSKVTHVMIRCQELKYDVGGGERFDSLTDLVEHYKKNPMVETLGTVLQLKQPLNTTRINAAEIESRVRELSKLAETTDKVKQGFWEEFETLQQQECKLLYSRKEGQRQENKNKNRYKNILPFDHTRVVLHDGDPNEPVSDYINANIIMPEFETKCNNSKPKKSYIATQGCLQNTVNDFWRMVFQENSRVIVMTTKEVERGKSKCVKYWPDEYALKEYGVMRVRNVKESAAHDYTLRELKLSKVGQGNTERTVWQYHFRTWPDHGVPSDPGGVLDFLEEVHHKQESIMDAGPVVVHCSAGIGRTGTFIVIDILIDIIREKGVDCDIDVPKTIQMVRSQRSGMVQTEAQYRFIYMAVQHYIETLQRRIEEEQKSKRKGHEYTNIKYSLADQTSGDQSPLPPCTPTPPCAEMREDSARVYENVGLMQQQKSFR
In words: Allosteric inhibition of SHP2 in human NCI-H661 cells assessed as downregulation of ERK1/2 activation at 10 uM by Western blot analysis. The data set is classed as cell-based. The conditions noted are these: TDE = time-dependent effect. A general note: In western blotting, separated proteins are transferred to a membrane and probed.

Another data set relates to MV4-11. As to the kind of experiment: Antitumor activity against human MV4-11 cells xenografted in BALB/c mouse assessed as tumor growth inhibition at 30 mg/kg administered qd via oral gavage measured twice weekly relative to control. The conditions noted are these: MV4-11, po, read-out: TGI. The data set is classed as functional. The method in brief: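 Female BALB/c nude mice given subcutaneous MV4;11 cells (5×10^6, in 50% phenol red-free matrigel in PBS). Once tumours reached about 230 mm³, mice were randomised to vehicle or oral gavage once daily (10 ml/kg). Tumour volume was measured by caliper in two dimensions twice a week, along with body weight. Data given as mean±sem, with significance assessed on day 14.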

Data set [5] deals with T1, Tyrosine-protein phosphatase non-receptor type 11 (Homo sapiens). In words: Allosteric inhibition of SHP2 in human SF268 cells assessed as downregulation of YAP-mediated CYR61 gene expression ay 10 to 20 uM after 2 hrs by qRT-PCR analysis. The data set is classed as cell-based. The method in brief:
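SF268 cells exposed to DMSO, 10 μM or 20 μM inhibitor for 2 h. RNA extracted, reverse-transcribed, and CTGF, CYR61, ANKRD1 and YAP mRNA quantified by qPCR; mean±s.d., n=3.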
On the technique in general: Quantitative PCR measures a nucleic acid by following its amplification.

A further data set has as its system NCI-H1838. In words: Antiproliferative activity against human NCI-H1838 cells at 3 to 6 uM after 2 days by CellTiter-Glo assay. The data set is classed as functional, cell-based. The method in brief: (§3)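 3000 cells/well in 96-well plates, grown overnight, then inhibitor at indicated concentrations for 2 days (48 h). Viability by CellTiter-Glo; mean±s.d., n=3.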

Another data set deals with KYSE-520 cell line. In words: Antiproliferative activity against human KYSE520 cells at 3 to 6 uM after 2 days by CellTiter-Glo assay. It counts as functional, cell-based. The method in brief:
as §3
A general note: In ATP-based viability assays light output follows the ATP content of the culture.

Another data set relates to BT-474. As to the kind of experiment: Antiproliferative activity against human BT474 cells at 3 to 6 uM after 2 days by CellTiter-Glo assay. The data set is classed as functional, cell-based. The method in brief: as §3
Another data set has as its system THP-1. In words: Antiproliferative activity against human THP1 cells at 3 to 6 uM after 2 days by CellTiter-Glo assay. It counts as functional, cell-based. Summed up: as §3
For the next data set, the system named is Ramos. In words: Antiproliferative activity against human Ramos cells at 3 to 6 uM after 2 days by CellTiter-Glo assay. It counts as functional, cell-based. Summed up: as §3
In a further data set the test system is MOLT-4. In words: Antiproliferative activity against human MOLT4 cells at 3 to 6 uM after 2 days by CellTiter-Glo assay. The data set is classed as functional, cell-based. Summed up: as §3
The next data set concerns MOLM-13. As to the kind of experiment: Antiproliferative activity against human MOLM13 cells at 3 to 6 uM after 2 days by CellTiter-Glo assay. It counts as functional, cell-based. The method in brief: as §3
The test system of another data set is NCI-H1975. As to the kind of experiment: Antiproliferative activity against human NCI-H1975 cells assessed as reduction in colony formation at 2.5 to 10 uM after 2 weeks by soft agar assay. It counts as functional, cell-based. The method in brief:
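NCI-H1975 cells at 10,000/well in 0.4% agarose over a 1% low-melt agarose base layer (6-well). Inhibitor at varying concentrations, replenished twice weekly. After 2 weeks, colonies stained with iodonitrotetrazolium chloride and counted; mean±s.d., n=3.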

The next data set has as its system Mus musculus. In words: Toxicity in BALB/c mouse xenografted with human MV4-11 cells assessed as effect on body weight at 10 to 30 mg/kg administered qd via oral gavage measured twice weekly. The data set is classed as organism-based. Conditions: in vivo. The method in brief:
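Female BALB/c nude mice implanted subcutaneously with 5×10^6 MV4;11 cells in 50% matrigel/PBS. At about 230 mm³, mice randomized to vehicle, 10 or 30 mg/kg (10 ml/kg) once daily by oral gavage. Body weight and caliper tumor dimensions measured twice weekly; mean±sem.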

For data set [6], the species on record is Homo sapiens. As to the kind of experiment: Selectivity ratio of IC50 for VHR (unknown origin) expressed in Escherichia coli BL21(DE3) to IC50 for SHP2 E76A mutant (unknown origin) expressed in Escherichia coli BL21(DE3). The method in brief: as §2
Data set [7] is filed under the species Homo sapiens. In words: Allosteric inhibition of SHP2 E76A mutant (unknown origin) assessed as reduction in SHP2-mediated YAP Y357 peptide dephosphorylation. preincubated for 15 mins before YAP pY357 peptide addition and measured after 15 mins post substrate addition. Summed up:
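Purified SHP2 E76A (1.5 nM) preincubated 15 min with 20 μM inhibitor in 20 mM Tris-HCl pH 7.4, 100 mM NaCl, 1 mM EDTA, 2 mM DTT. 100 μM YAP pY357 peptide added for 15 min. Enzyme removed on 30 kD filters; products dot-blotted and probed with p-YAP(Y357) antibody (1:1000) with ECL detection.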

M-phase inducer phosphatase 1, sequence (P30304 whole entry): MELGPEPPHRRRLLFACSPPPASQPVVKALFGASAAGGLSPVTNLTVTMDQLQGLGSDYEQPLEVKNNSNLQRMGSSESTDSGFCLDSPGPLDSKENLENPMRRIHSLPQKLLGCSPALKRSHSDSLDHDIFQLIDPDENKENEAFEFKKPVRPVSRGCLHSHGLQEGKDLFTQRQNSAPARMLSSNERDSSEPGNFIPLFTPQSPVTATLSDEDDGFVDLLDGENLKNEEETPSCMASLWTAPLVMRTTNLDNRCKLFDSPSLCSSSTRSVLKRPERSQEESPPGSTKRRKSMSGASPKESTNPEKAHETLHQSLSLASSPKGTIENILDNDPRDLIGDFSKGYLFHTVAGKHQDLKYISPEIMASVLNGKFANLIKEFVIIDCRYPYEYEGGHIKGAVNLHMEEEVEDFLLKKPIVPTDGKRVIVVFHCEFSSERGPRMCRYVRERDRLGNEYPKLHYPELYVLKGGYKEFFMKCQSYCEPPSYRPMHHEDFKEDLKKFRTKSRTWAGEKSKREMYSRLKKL
Dual specificity protein phosphatase 3, sequence (P51452 whole entry): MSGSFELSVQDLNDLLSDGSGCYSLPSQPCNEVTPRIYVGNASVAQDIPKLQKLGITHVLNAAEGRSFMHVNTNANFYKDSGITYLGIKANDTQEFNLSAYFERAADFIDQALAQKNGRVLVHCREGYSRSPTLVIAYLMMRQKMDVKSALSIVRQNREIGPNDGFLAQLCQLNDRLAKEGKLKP

As for `CC1(N)CCN(c2nc(-c3ccc4cc(Br)ccc4c3)cs2)CC1`, the IC50 in data set [1] is 27.5 µM; in data set [2], greater than 100 µM. In addition, the Ratio IC50 in the data set filed under Homo sapiens [3] and in the data set filed under Homo sapiens [6] was greater than 30 each time. Also, the inhibition result in data set [4] was “Tde”. In the data set on MV4-11, the inhibition in vivo at 30 mg/kg was 56%. Moreover, the inhibition entry (in [5]; in the data set filed under Homo sapiens [7]) was “Active” in each case. Also, the result in the data set with NCI-H1838, in the data set with KYSE-520 cell line, in the data set on BT-474, in the data set on THP-1, with Ramos and in the data set with MOLT-4 was Active. In addition, the outcome in the data set on MOLM-13 and in the data set with NCI-H1975 was Active. For the same compound, the Activity entry in the data set with Mus musculus was “Non-Toxic”.
